# What was measured:
# CAKI-1 = assay: Growth inhibition of human Caki1 cells after 48 hrs by sulforhodamine B assay; format: functional; settings: CAKI-1, 48 h
# How it was run: (§1)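 Dose–response in each cell line over at least five concentrations at 10-fold dilutions, with 48 h continuous exposure and sulforhodamine B read-out.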
# Malme-3M = assay: Growth inhibition of human MALME-3M cells after 48 hrs by sulforhodamine B assay; format: functional
# How it was run: (§2)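 Panel of 60 human cancer cell lines; for each compound, dose–response curves per cell line measured at a minimum of five concentrations at 10-fold dilutions. Cells exposed continuously to drug for 48 h, and growth was read out by sulforhodamine B staining.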
# MOLT-4 = assay: Growth inhibition of human MOLT4 cells after 48 hrs by sulforhodamine B assay; format: functional; settings: MOLT-4, 48 h; how it was run: as §2
# SF-539 = assay: Growth inhibition of human SF539 cells after 48 hrs by sulforhodamine B assay; format: functional; settings: SF-539, 48 h; how it was run: as §2
# M14 = assay: Growth inhibition of human M14 cells after 48 hrs by sulforhodamine B assay; format: functional; settings: M14, 48 h; how it was run: as §2
# HCT-15 = assay: Growth inhibition of human HCT15 cells after 48 hrs by sulforhodamine B assay; format: functional; settings: HCT-15, 48 h; how it was run: as §2
# NCI-H226 = assay: Growth inhibition of human NCI-H226 cells after 48 hrs by sulforhodamine B assay; format: functional; settings: NCI-H226, 48 h; how it was run: as §2
# LOX IMVI = assay: Growth inhibition of human LOXIMVI cells after 48 hrs by sulforhodamine B assay; format: functional; how it was run: as §2
# NCI-H522 = assay: Growth inhibition of human NCI-H522 cells after 48 hrs by sulforhodamine B assay; format: functional; settings: NCI-H522, 48 h; how it was run: as §2
# PC-3 = assay: Growth inhibition of human PC3 cells after 48 hrs by sulforhodamine B assay; format: functional; settings: PC-3, 48 h; how it was run: as §2
# OVCAR-4 = assay: Growth inhibition of human OVCAR4 cells after 48 hrs by sulforhodamine B assay; format: functional; settings: OVCAR-4, 48 h; how it was run: as §2
# HCC 2998 = assay: Growth inhibition of human HCC2998 cells after 48 hrs by sulforhodamine B assay; format: functional; settings: HCC 2998, 48 h; how it was run: as §2
# HCT-116 = assay: Growth inhibition of human HCT116 cells after 48 hrs by sulforhodamine B assay; format: functional; settings: HCT-116, 48 h; how it was run: as §2
# Calf thymus DNA = assay: Binding affinity to calf thymus duplex-form DNA assessed as melting temperature at 1:5 compound/DNA ratio after 18 hrs; format: nucleic-acid assay; settings: Bos taurus
# SK-OV-3 = assay: Growth inhibition of human SKOV3 cells after 48 hrs by sulforhodamine B assay; format: functional; settings: SK-OV-3, 48 h; how it was run: as §2
# NCI-H322M = assay: Growth inhibition of human NCI-H322M cells after 48 hrs by sulforhodamine B assay; format: functional; how it was run: as §2
# SN12C = assay: Growth inhibition of human SN12C cells after 48 hrs by sulforhodamine B assay; format: functional; how it was run: as §2
# OVCAR-8 = assay: Growth inhibition of human OVCAR8 cells after 48 hrs by sulforhodamine B assay; format: functional; settings: OVCAR-8, 48 h; how it was run: as §2
# HOP-92 = assay: Growth inhibition of human HOP92 cells after 48 hrs by sulforhodamine B assay; format: functional; settings: HOP-92, 48 h; how it was run: as §2
# NCI/ADR-RES = assay: Growth inhibition of human NCI/ADR-RES cells after 48 hrs by sulforhodamine B assay; format: functional; how it was run: as §2
# IGROV-1 = assay: Growth inhibition of human IGROV1 cells after 48 hrs by sulforhodamine B assay; format: functional; settings: IGROV-1, 48 h; how it was run: as §2
# UACC-62 = assay: Growth inhibition of human UACC62 cells after 48 hrs by sulforhodamine B assay; format: functional; settings: UACC-62, 48 h; how it was run: as §2
# EKVX = assay: Growth inhibition of human EKVX cells after 48 hrs by sulforhodamine B assay; format: functional; how it was run: as §1
# SNB-75 = assay: Growth inhibition of human SNB75 cells after 48 hrs by sulforhodamine B assay; format: functional; settings: SNB-75, 48 h; how it was run: as §2
# U-251 = assay: Growth inhibition of human U251 cells after 48 hrs by sulforhodamine B assay; format: functional; settings: U-251, 48 h; how it was run: as §2
# SK-MEL-28 = assay: Growth inhibition of human SK-MEL-28 cells after 48 hrs by sulforhodamine B assay; format: functional; settings: SK-MEL-28, 48 h; how it was run: as §2
# 786-0 = assay: Growth inhibition of human 786-0 cells after 48 hrs by sulforhodamine B assay; format: functional; settings: 786-0, 48 h; how it was run: as §1
# A498 = assay: Growth inhibition of human A498 cells after 48 hrs by sulforhodamine B assay; format: functional; settings: A498, 48 h; how it was run: as §1
# SF-268 = assay: Growth inhibition of human SF268 cells after 48 hrs by sulforhodamine B assay; format: functional; settings: SF-268, 48 h; how it was run: as §2
# UACC-257 = assay: Growth inhibition of human UACC257 cells after 48 hrs by sulforhodamine B assay; format: functional; settings: UACC-257, 48 h; how it was run: as §2
compound,measurement,setting,value
COc1cc2c(cc1OCCCCOc1ccc(-c3nc4ccccc4s3)cc1)N=C[C@@H]1CCCN1C2=O,GI50,CAKI-1,355 nM
same,GI50,Malme-3M,1260 nM
same,GI50,MOLT-4,234 nM
same,GI50,SF-539,347 nM
same,GI50,M14,537 nM
same,GI50,HCT-15,646 nM
same,GI50,NCI-H226,1450 nM
same,GI50,LOX IMVI,407 nM
same,GI50,NCI-H522,324 nM
same,GI50,PC-3,295 nM
same,GI50,OVCAR-4,1150 nM
same,GI50,HCC 2998,363 nM
same,GI50,HCT-116,295 nM
same,ΔTm,Calf thymus DNA,0.5 °C
same,GI50,SK-OV-3,1230 nM
same,GI50,NCI-H322M,2190 nM
same,GI50,SN12C,631 nM
same,GI50,OVCAR-8,759 nM
same,GI50,HOP-92,178 nM
same,GI50,NCI/ADR-RES,1150 nM
same,GI50,IGROV-1,2400 nM
same,GI50,UACC-62,794 nM
same,GI50,EKVX,1260 nM
same,GI50,SNB-75,1070 nM
same,GI50,U-251,229 nM
same,GI50,SK-MEL-28,2140 nM
same,GI50,786-0,214 nM
same,GI50,A498,2040 nM
same,GI50,SF-268,661 nM
same,GI50,UACC-257,2190 nM
